The text below walks through data of paper PMC7699308 (Biochemistry, 2020).

Bridges are numbered along the chain shown (N, C = ends). Where no end group is shown, it is not given here.

Series [1] is described as follows: Thioflavin T kinetic assay of amyloid formation. The conditions noted are these: 16 μM peptide, 32 μM ThT, pH 7.4, 25°C, one week (seven days). In kind it is physicochemical. The method, boiled down:
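HFIP peptide stocks, quantified by A280, were lyophilized 24 hrs and resuspended in 10 mM phosphate, 140 mM KCl, pH 7.4, with 32 μM thioflavin T. Peptide was 16 μM in the main assays and 100 μM in the supplementary set. Run at 25°C without shaking, triplicate wells. Fluorescence read at ex 450/em 485 nm every ten minutes. T50 is the time to half-maximal ThT fluorescence.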

A short description of series [2]: Cytotoxicity dose response, statements of the text not split by assay. In kind it is cell-based. The conditions noted are these: rat.
Series [3] can be described thus: Ion mobility mass spectrometry, collision cross sections. In kind it is physicochemical. As to conditions: for CCS, 1^+2 ion: charge +2, 100 mM ammonium acetate pH 7.5. Put shortly:
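Lyophilized peptide dissolved in DMSO at 3.2 mM, held 24 hrs at room temperature, then diluted 100-fold in 100 mM ammonium acetate pH 7.5 and directly infused for ion-mobility MS. m/z 350-5000 calibrated with cesium iodide. CCS calibrated daily with polyethylene oxide and tryptic cytochrome c peptides. TWCCS N2→He derived from reduced mobilities in nitrogen using helium calibrant values. Triplicate runs on different days.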

Setting [4] is: monomer, TWCCS N2→He, triplicate on different days.

As for `CC[C@H](C)[C@H](NC(=O)[C@H](C)NC(=O)CNC(=O)[C@H](Cc1ccccc1)NC(=O)[C@H](CC(N)=O)NC(=O)[C@H](CC(N)=O)NC(=O)[C@H](CO)NC(=O)[C@H](CO)NC(=O)[C@H](Cc1c[nH]cn1)NC(=O)[C@@H](NC(=O)[C@H](CC(C)C)NC(=O)[C@H](Cc1ccccc1)NC(=O)[C@H](CC(N)=O)NC(=O)[C@H](C)NC(=O)[C@H](CC(C)C)NC(=O)[C@H](CCCNC(=N)N)NC(=O)[C@H](CCC(N)=O)NC(=O)[C@@H](NC(=O)[C@H](C)NC(=O)[C@@H]1CSSC[C@H](NC(=O)[C@@H](N)CCCCN)C(=O)N[C@@H](CC(N)=O)C(=O)N[C@@H]([C@@H](C)O)C(=O)N[C@@H](C)C(=O)N[C@@H]([C@@H](C)O)C(=O)N1)[C@@H](C)O)C(C)C)C(=O)N[C@@H](CC(C)C)C(=O)N[C@@H](CO)C(=O)N[C@@H](CO)C(=O)N[C@H](C(=O)N[C@@H](CC(N)=O)C(=O)N[C@H](C(=O)NCC(=O)N[C@@H](CO)C(=O)N[C@@H](CC(N)=O)C(=O)N[C@H](C(=O)N[C@@H](Cc1ccc(O)cc1)C(N)=O)[C@@H](C)O)C(C)C)[C@@H](C)O` [hIAPP, human islet amyloid polypeptide], in series [1], the “Increase in ThT fluorescence over the time course of the study” value is recorded as “showed an increase in ThT fluorescence”. Further, the EC50 at 24 h in series [2] is 27 to 48.1 µM. The “CCS, 2^+4 ion” value in series [3] (dimer, charge +4, triplicate on different days) is reported as 864.0 ± 9.9 Å^2. In addition, the “CCS, 2^+5 ion, second conformation” value in series [3] (dimer, charge +5, lower line of the two conformations, triplicate) is recorded as 863.0 ± 21.1 Å^2. The “CCS, 1^+2 ion” value in series [3] (setting [4]) was 544.7 ± 4.6 Å^2. The “CCS, 1^+3 ion” value in series [3] (monomer, charge +3, TWCCS N2→He, triplicate on different days) is recorded as 551.1 ± 8.1 Å^2. The “CCS, 1^+4 ion, second (compact) conformation” value in series [3] (monomer, charge +4, lower line of the two conformations, triplicate) came to 552.9 ± 12.2 Å^2.
With “IAPPA25P S28P: an A25P S28P analog of IAPP (KCNTATCATQRLANFLVHSSNNFGPILPSTNVGSNTY; disulfide 2-7; not fully specified (C-terminus); ends not checked; UniProt P10997 34-70, looked up, variant A25P S28P)”, the “Increase in ThT fluorescence over the time course of the study” value in series [1] was “showed no increase in ThT fluorescence”. In addition, in series [3] (setting [4]), the “CCS, 1^+2 ion” value amounted to 550.5 ± 3.8 Å^2.

As a reminder, the EC50 is the concentration at which the effect is half-maximal. Low values mean greater potency, high ones weaker potency.
